Source: PubChem
This is a sample that favours compounds with a hit; in the whole collection about 0.81% have one here.
Calpain2 inh = inhibitors of pig calpain II; purified calpain II, fluorogenic peptide substrate, 30 min; inhibition, % at 16 µM; 0.37% of 220,000 active; AID 1236;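 active means inhibition above about 50%, limit read from the data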
PKD1 inh = inhibitors of human PKD1 kinase | Q15139 | PKD1 kinase fluorescence polarization assay | inhibition, % (no concentration beside the values) | 0.056% of 200,000 active | AID 797; in the data active means inhibition above about 50%
Rad51 HR inh = blocks human Rad51 in homologous recombination; hRad51 DNA strand exchange, fluorescence dequenching; inhibition, % at 10 µM; 0.085% of 200,000 active;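 active means inhibition above 40% at the single screening dose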;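 further: 0% = DMSO control wells and 100% = blanks with heterologous ssDNA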
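Material: hRad51 filaments on single-stranded DNA; Reagent: Donor/quencher-labelled 47-bp dsDNA substrate; Compound: 10 µM final, single point; Schedule: 37 °C 15-min filament assembly, 30-min compound preincubation, 15-min exchange; Technique: FRET fluorescence, excitation 485 nm, emission 520 nm; Benchmarks: control wells and blank wells on each plate.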
DTT redox prof = compounds producing H2O2 with reducing agent – biochemical, NIH compound library profiling, artefact control for MLSCN library redox annotation, primary screen | 0.03% of 200,000 active | AID 878 | DTT-dependent redox cycling H2O2, phenol red/HRP absorbance; 100% = 100 µM peroxide control, 0% = buffer | activation, % at 10 µM;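 active means activation of at least 50% relative to the plate's high and low controls in the primary single-dose screen; inactive means activation below 50%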;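 further: compound incubated with DTT at 0.8 mM final as the reducing agent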
Pf gamet viab = P. falciparum stage V gametocyte viability inhibition; AID 743093; 0.065% of 150,000 active; inhibition, % at 10.9 µM; P. falciparum stage V gametocytes, ATP luminescence, 24 h;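 active means inhibition above the mean plus 3 SD of compounds within the control limits, set per campaign, cut at about 38% in these data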;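 further: 0% = DMSO wells and 100% = medium only without gametocytes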
Efa HMGR inh = inhibitors of class II HMG-CoA reductase from Enterococcus faecalis. purified E. faecalis HMGR, NADPH absorbance 340 nm kinetic. inhibition, % at 10 µM. 0.41% of 190,000 active;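 active means inhibition above a set limit, the median over all tested compounds plus 3 SD, cut at about 9.5% in these data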;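 further: enzyme runs in reverse so mevalonate oxidation gives rising NADPH absorbance; 0% = complete reaction with DMSO and 100% = background rate lacking mevalonate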
* hit, by the source's call; i = inactive; nt = no result given.

SMILES | Calpain2 inh | PKD1 inh | Rad51 HR inh | DTT redox prof | Pf gamet viab | Efa HMGR inh
COc1ccc(-c2[nH]ncc2-c2csc(C)n2)c(O)c1 | -8 | 1 | -6 | 0 | 39* | 3
COc1cc2[nH]c(=O)n(Cc3ccc(C(=O)NC4CCCC4)cc3)c(=O)c2cc1OC | 0 | -2 | -5 | 0 | nt | -4
Cc1nn(-c2nc3ccccc3[nH]2)c(=O)c2ccccc12 | -109 | -2 | -2 | 0 | 61* | 0
COC(c1ccccc1)c1nnc(CCC(=O)NCCC(C)C)o1 (stereo unspecified) | -1 | -4 | 9 | 0 | 1 | 16*
CN1/C(=C\C=C2/SC(=S)NC2=O)C(C)(C)c2ccccc21 | -45 | 18 | i | -1 | -34 | 4
COc1cccc(C(=O)c2ncc(C(F)(F)F)cc2Cl)c1 | -19 | 3 | -3 | -2 | nt | -2
CCc1cccc(C)c1NC(=O)CO/N=C(\N)CC(=O)NC1CCCCC1 | -2 | -3 | -15 | 0 | nt | 11*
Cc1ccc(-c2nn(Cc3ccccc3)cc2/C=C/C(=O)O)cc1C | -51 | -6 | -7 | 0 | nt | -1
O=C(c1ccc(COc2ccc(Cl)cc2)cc1)N1CCCCC1 | 58* | 1 | 6 | 0 | -4 | 2
COc1ccc(N(CC(=O)N2CCOCC2)S(C)(=O)=O)cc1 | nt | nt | nt | nt | -33 | nt
COc1ccc(C[C@H]2COC(=O)[C@@H]2Cc2ccc(OC3OC(CO)C(O)C(O)C3O)c(OC)c2)cc1OC (stereo partly specified) | -24 | -15 | 8 | 1 | nt | 20*
CN1CCC(=O)N(CCOc2ccccc2)CC1 | nt | nt | nt | nt | -2 | nt
CC(C)CC(c1nnnn1C1CCCC1)N1CCC(C(N)=O)CC1 (stereo unspecified) | 51* | 1 | -8 | -1 | 17 | 1
Cc1cccc(Nc2nc(N)nc(CCl)n2)c1C | -9 | nt | -17 | nt | 2 | nt
CCOc1ccccc1N1CCN(C(=O)CC(C)(C)C)CC1 | 0 | -4 | -5 | 0 | nt | 11*
COc1cccc(/C=C(/C(=O)OCC(=O)NC2CCCC(C)C2C)c2ccccc2)c1 (stereo unspecified) | 56* | -15 | 0 | nt | 20 | -2
CN(C)c1cccc2cccc(N(C)C)c12 | -16 | nt | 22 | nt | 18 | nt
Cc1ccc(NC(=O)CN(C)C(=O)CCCN2C(=O)c3ccccc3C2=O)cc1 | 60* | -16 | -11 | 3 | nt | -5
FC(F)(F)c1ccnc(NCc2ccco2)n1 | -14 | nt | 18 | nt | -1 | nt
N#CC1(c2ccc(NC(=O)c3ccccc3)cc2)CCCC1 | -17 | 0 | -2 | -3 | nt | 13*
O=C1OCC2OC(O)C(O)C(O)C2OC(=O)c2cc(O)c(O)c(O)c2-c2c(O)c(O)c3oc(=O)c4c(c(O)c(O)c5oc(=O)c2c3c54)-c2c1cc(O)c(O)c2O (stereo unspecified) | 39 | nt | 68* | nt | nt | nt
COc1ccc(O)c(/C=N/n2c(-c3ccco3)csc2=Nc2cccnc2)c1 | 10 | -24 | nt | 0 | 53* | -8
OCC1(Cc2ccccc2)CCN(Cc2cnc(-c3ccc(Cl)cc3)nc2)CC1 | -26 | 0 | 4 | -1 | 42* | 3
CCCc1cc(=O)[nH]c(SCCCCN2C(=O)c3ccccc3C2=O)n1 | 5 | 109* | 11 | 0 | -4 | -6
CCOC(=O)c1nc(NNC(C)=O)sc1C | 13 | -3 | -21 | -1 | 15 | 4
SMILES | Calpain2 inh | PKD1 inh | Rad51 HR inh | DTT redox prof | Pf gamet viab | Efa HMGR inh
CCOc1cccc(CNc2ccc(O)cc2)c1OCc1ccccc1Cl | 7 | -1 | 11 | 1 | nt | -5
CCOc1ccc(C2C(C#N)=C(N)Oc3cc(C)oc(=O)c32)cc1 (stereo unspecified) | -22 | 1 | -3 | 0 | -11 | 16*
O=C1CN2C(=Nc3ccc(Cl)cc3C2c2ccccc2)CN1 (stereo unspecified) | -5 | -11 | 2 | -1 | nt | -4
COc1ccccc1-c1cc(C(F)(F)F)nc(S(=O)(=O)CCCC(=O)O)n1 | -140 | 6 | 6 | 0 | nt | 12*
O=C1CN(C(=O)CSc2nnc3ccccn23)c2ccccc2N1 | 5 | -7 | -3 | 1 | 21 | 12*
Cc1ccc(C(=O)N2CCCC2)cc1S(=O)(=O)Nc1cccc(C)c1C | -6 | 1 | -13 | 0 | -14 | -2
COc1c(Cl)cc(C(=O)NCc2ccco2)cc1Cl | nt | nt | nt | nt | 2 | nt
COc1ccc(Cn2c(=O)[nH]c3cc(C(=O)NC4CCCC4)ccc3c2=O)cc1 | 11 | 56* | -21 | -2 | -3 | -2
O=C(N/N=C/c1cc(Br)cc(Br)c1O)c1cccc(S(=O)(=O)N2CCOCC2)c1 | -73 | nt | i | nt | 13 | nt
FC(F)(F)c1cccc(NCc2n[nH]c(=S)n2C2CCCCC2)c1 | 56* | 2 | 19 | -1 | -32 | -2
COC(=O)c1ccccc1NC(=O)C(C)c1ccc([N+](=O)[O-])cc1 (stereo unspecified) | -10 | -1 | 42* | 0 | 2 | -9
O=C(CN1CCN(c2ccccn2)CC1)Nc1nc2ccccc2s1 | nt | nt | nt | nt | 1 | nt
O=C(O)/C=C/c1cn(Cc2ccccc2)nc1-c1ccccc1 | 1 | -5 | 44* | 2 | 17 | -6
CCCc1ccc(Oc2cn[nH]c2-c2ccc(O)c(C)c2O)cc1 | 53* | 3 | 1 | -3 | nt | 1
Cc1ccc(S(=O)(=O)N(C)C)cc1NC(=S)NNC(=O)C1CC1 | 9 | -3 | nt | 0 | 0 | 1
CC(C)(C)SCCNC(=O)CN(c1ccccc1)S(=O)(=O)c1ccccc1 | 1 | -5 | 6 | -1 | 7 | 5
CCc1ccc2nc3n[nH]c(N)c3cc2c1 | 1 | 0 | 3 | 2 | -20 | -5
COc1cc(CNCc2cc(OC)c(OC)c(OC)c2)cc(OC)c1 | nt | nt | nt | nt | 14 | nt
Cc1nc(C(N)=O)nc2ccccc12 | 7 | nt | 1 | nt | nt | nt
O=C1c2ccccc2C(=O)N1CCCCCc1nc(-c2ccccc2)no1 | 64* | 0 | 0 | 0 | nt | -1
Cc1ccc2cc(C#N)c(SCC(=O)NNC(=O)Cc3ccccc3)nc2c1 | 59* | 11 | -5 | 0 | 1 | 1
CS(=O)(=O)N(CC(N)=O)c1cccc(Br)c1 | -11 | 3 | 2 | 0 | nt | 17*
CCN(CC)C(=O)c1ncn(C)c1C(=O)N(CC)CC | nt | nt | nt | nt | 16 | nt
